Test results: ChEMBL document CHEMBL1142695, “Discovery of functionally selective 7,8,9,10-tetrahydro-7,10-ethano-1,2,4-triazolo[3,4-a]phthalazines as GABA A receptor agonists at the alpha3 subunit” (J Med Chem, 2005)
pKi: −log10 of the molar value.

Tests used:
Assay type in all cases: cell-based
[1] = target: T1, GABA-A receptor; alpha-5/beta-3/gamma-2 (Homo sapiens, UniProt P18507+P28472+P31644); assay: Inhibition of [3H]Ro-151788 binding to recombinant human gamma-aminobutyric-acid A receptor alpha-5-beta-3-gamma-2 subtype expressed in L (tk-) cells
T1 sequence (P18507 whole entry): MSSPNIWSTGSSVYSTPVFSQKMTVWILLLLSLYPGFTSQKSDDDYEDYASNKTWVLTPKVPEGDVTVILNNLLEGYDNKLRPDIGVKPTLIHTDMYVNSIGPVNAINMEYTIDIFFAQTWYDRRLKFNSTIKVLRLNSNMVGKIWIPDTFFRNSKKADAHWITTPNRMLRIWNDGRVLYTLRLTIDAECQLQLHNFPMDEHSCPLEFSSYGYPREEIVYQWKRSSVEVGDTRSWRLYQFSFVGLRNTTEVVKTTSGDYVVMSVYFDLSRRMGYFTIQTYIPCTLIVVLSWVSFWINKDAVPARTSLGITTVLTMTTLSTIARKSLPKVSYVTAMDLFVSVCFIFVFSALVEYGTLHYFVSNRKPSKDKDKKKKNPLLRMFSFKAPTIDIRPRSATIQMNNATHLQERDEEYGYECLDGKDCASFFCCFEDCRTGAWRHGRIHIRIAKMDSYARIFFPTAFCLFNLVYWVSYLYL
T1 sequence (P28472 whole entry): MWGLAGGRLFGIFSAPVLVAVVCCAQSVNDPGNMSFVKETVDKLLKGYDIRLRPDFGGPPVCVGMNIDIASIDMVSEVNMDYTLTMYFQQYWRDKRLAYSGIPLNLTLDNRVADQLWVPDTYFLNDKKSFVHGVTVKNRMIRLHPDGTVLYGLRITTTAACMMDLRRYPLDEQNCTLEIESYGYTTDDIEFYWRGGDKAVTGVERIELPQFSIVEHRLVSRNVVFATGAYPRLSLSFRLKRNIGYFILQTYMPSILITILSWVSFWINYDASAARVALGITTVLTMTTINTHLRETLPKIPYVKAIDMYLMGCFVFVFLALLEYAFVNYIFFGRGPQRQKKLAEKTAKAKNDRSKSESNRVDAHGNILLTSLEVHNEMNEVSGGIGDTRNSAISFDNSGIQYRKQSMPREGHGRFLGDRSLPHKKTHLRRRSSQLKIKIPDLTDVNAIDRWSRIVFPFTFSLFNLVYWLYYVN
T1 sequence (P31644 whole entry): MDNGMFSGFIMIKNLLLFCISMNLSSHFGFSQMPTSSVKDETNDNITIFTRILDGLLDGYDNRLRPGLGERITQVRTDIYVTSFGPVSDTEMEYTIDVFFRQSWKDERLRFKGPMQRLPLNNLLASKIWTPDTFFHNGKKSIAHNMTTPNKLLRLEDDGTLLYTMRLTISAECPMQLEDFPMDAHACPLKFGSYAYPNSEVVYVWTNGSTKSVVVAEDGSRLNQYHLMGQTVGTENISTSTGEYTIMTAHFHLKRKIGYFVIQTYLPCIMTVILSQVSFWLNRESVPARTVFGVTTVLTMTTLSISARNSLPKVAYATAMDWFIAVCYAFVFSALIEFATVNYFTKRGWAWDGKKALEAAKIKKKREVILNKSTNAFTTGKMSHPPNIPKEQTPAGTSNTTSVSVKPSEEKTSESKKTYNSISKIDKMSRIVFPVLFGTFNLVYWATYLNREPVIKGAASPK

[2] = target: GABA-A receptor; alpha-3/beta-3/gamma-2 (Homo sapiens) (UniProt P18507+P28472+P34903); assay: Efficacy was measured as modulation of the current in response to GABA at hGABA alpha-3-beta-3-gamma-2 receptor expressed in Xenopus oocytes; conditions: Oocyte
Method in brief: (§1)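 Two-electrode voltage clamp on Xenopus oocytes expressing each receptor combination. […] Value is percent increase or decrease of the EC20 GABA current.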

[3] = target: T2, GABA-A receptor; alpha-3/beta-3/gamma-2 (Homo sapiens, UniProt P18507+P28472+P34903); assay: Inhibition of [3H]Ro-151788 binding to recombinant human gamma-aminobutyric-acid A receptor alpha-3-beta-3-gamma-2 subtype expressed in L (tk-) cells
T2 sequence (P18507 whole entry): T1 sequence (P18507 whole entry)
T2 sequence (P28472 whole entry): T1 sequence (P28472 whole entry)
T2 sequence (P34903 whole entry): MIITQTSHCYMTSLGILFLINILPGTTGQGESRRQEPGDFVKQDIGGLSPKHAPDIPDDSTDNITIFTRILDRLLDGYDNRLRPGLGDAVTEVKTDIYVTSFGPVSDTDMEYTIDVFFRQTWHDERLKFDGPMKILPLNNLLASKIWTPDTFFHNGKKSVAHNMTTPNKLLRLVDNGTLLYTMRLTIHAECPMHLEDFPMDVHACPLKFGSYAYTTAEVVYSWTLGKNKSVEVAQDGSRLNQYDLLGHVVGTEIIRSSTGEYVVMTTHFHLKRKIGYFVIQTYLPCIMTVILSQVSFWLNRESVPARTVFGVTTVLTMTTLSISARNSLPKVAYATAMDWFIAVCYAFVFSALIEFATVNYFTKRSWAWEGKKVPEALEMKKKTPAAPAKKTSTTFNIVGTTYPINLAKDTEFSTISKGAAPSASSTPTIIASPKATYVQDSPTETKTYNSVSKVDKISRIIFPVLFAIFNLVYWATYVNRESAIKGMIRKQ

[4] = target: T3, GABA-A receptor; alpha-2/beta-3/gamma-2 (Homo sapiens, UniProt P18507+P28472+P47869); assay: Inhibition of [3H]Ro-151788 binding to recombinant human gamma-aminobutyric acid A receptor alpha-2-beta-3-gamma-2 subtype expressed in L (tk-) cells
T3 sequence (P18507 whole entry): T1 sequence (P18507 whole entry)
T3 sequence (P28472 whole entry): T1 sequence (P28472 whole entry)
T3 sequence (P47869 whole entry): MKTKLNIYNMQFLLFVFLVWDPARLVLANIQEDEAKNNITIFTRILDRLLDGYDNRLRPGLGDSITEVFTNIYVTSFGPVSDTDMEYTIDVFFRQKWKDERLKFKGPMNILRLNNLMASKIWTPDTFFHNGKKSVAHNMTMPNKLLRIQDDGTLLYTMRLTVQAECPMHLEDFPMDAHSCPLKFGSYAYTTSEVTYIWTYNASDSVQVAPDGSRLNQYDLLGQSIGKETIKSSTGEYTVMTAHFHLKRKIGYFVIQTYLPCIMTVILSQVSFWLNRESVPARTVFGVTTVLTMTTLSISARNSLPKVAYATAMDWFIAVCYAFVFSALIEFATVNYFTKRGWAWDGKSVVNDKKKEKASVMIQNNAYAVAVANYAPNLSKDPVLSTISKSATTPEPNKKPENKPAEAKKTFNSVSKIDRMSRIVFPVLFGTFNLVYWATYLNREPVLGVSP

[5] = target: GABA-A receptor; alpha-1/beta-3/gamma-2 (Homo sapiens) (UniProt P14867+P18507+P28472); assay: Efficacy was measured as modulation of the current in response to GABA at hGABA alpha-1-beta-3-gamma-2 receptor expressed in Xenopus oocytes; conditions: Oocyte; method in brief: as §1
[6] = target: T4, GABA-A receptor; alpha-1/beta-3/gamma-2 (Homo sapiens, UniProt P14867+P18507+P28472); assay: Inhibition of [3H]Ro-151788 binding to recombinant human gamma-aminobutyric-acid A receptor alpha-1-beta-3-gamma-2 subtype expressed in L (tk-) cells
T4 sequence (P14867 whole entry): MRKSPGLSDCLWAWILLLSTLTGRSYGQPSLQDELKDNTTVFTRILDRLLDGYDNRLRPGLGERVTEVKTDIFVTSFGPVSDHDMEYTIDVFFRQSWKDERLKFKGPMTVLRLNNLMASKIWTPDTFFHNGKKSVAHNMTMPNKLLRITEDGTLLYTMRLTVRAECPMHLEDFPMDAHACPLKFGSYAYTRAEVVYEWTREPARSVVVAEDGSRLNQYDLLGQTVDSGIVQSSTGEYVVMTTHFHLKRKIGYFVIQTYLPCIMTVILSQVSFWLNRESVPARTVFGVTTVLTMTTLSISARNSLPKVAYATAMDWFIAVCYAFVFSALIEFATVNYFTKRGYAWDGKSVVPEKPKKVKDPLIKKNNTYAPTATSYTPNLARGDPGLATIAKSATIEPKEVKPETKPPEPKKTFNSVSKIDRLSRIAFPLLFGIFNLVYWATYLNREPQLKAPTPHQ
T4 sequence (P18507 whole entry): T1 sequence (P18507 whole entry)
T4 sequence (P28472 whole entry): T1 sequence (P28472 whole entry)

[7] = target: GABA-A receptor; alpha-5/beta-3/gamma-2 (Homo sapiens) (UniProt P18507+P28472+P31644); assay: Efficacy was measured as modulation of the current in response to GABA at hGABA alpha-5-beta-3-gamma-2 receptor expressed in Xenopus oocytes; conditions: Oocyte; method in brief: as §1
[8] = target: GABA-A receptor; alpha-2/beta-3/gamma-2 (Homo sapiens) (UniProt P18507+P28472+P47869); assay: Efficacy was measured as modulation of the current in response to GABA at hGABA alpha-2-beta-3-gamma-2 receptor expressed in Xenopus oocytes; conditions: Oocyte; method in brief: as §1

## Cc1cc(C)n(COc2nn3c(-c4ccccc4)nnc3c3c2C2CCC3CC2)n1
[1]
  pKi: 9.59
[2]
  Efficacy: 7%
[3]
  pKi: 8.64
[4]
  pKi: 8.12
[5]
  Efficacy: 31%
[6]
  pKi: 7.64
[7]
  Efficacy: 1%

## N#Cc1cccc(COc2nn3c(-c4ccccc4)nnc3c3c2C2CCC3CC2)c1
[1]
  pKi: 8.11
[2]
  Efficacy: 38%
[3]
  pKi: 7.18
[4]
  pKi: 6.74
[5]
  Efficacy: 23%
[6]
  pKi: < 6.00
[7]
  Efficacy: 23%

## Cc1ccc(-c2nnc3c4c(c(OCc5ccccn5)nn23)C2CCC4CC2)cc1
[1]
  pKi: 8.33
[2]
  Efficacy: 40%
[8]
  Efficacy: 14%
[3]
  pKi: 7.49
[4]
  pKi: 6.92
[5]
  Efficacy: 9%
[6]
  pKi: 6.51
[7]
  Efficacy: 6%

## c1ccc(-c2nnc3c4c(c(OCc5cccnn5)nn23)C2CCC4CC2)cc1
[1]
  pKi: 9.06
[2]
  Efficacy: 57%
[8]
  Efficacy: 35%
[3]
  pKi: 8.07
[4]
  pKi: 7.85
[5]
  Efficacy: 64%
[6]
  pKi: 7.48
[7]
  Efficacy: 39%

## Cn1cnc(COc2nn3c(-c4ccccc4)nnc3c3c2C2CCC3CC2)n1
[1]
  pKi: 8.68
[2]
  Efficacy: 88%
[8]
  Efficacy: 16%
[3]
  pKi: 8.10
[4]
  pKi: 7.80
[5]
  Efficacy: 26%
[6]
  pKi: 7.51
[7]
  Efficacy: 26%

## COc1cccc(-c2nnc3c4c(c(OCc5ccccn5)nn23)C2CCC4CC2)c1
[1]
  pKi: 8.22
[2]
  Efficacy: 43%
[3]
  pKi: 7.54
[4]
  pKi: 7.10
[5]
  Efficacy: 51%
[6]
  pKi: 6.85

## CN1C(=O)CN=C(c2ccccc2)c2cc(Cl)ccc21
[2]
  Efficacy: 118%
[8]
  Efficacy: 138%
[5]
  Efficacy: 103%
[7]
  Efficacy: 106%

## c1ccc(-c2nnc3c4c(c(OCc5cccnc5)nn23)C2CCC4CC2)cc1
[1]
  pKi: 8.19
[2]
  Efficacy: 20%
[3]
  pKi: 7.60
[4]
  pKi: 7.17
[5]
  Efficacy: 51%
[6]
  pKi: 6.82

## CN(C)Cc1cccc(COc2nn3c(-c4ccccc4)nnc3c3c2C2CCC3CC2)c1
[1]
  pKi: 8.35
[2]
  Efficacy: -16%
[3]
  pKi: 7.62
[4]
  pKi: 7.19
[6]
  pKi: 6.72
[7]
  Efficacy: -25%

## c1ccc(-c2nnc3c4c(c(OCc5ccccn5)nn23)C2CCC4CC2)cc1
[1]
  pKi: 8.92
[3]
  pKi: 7.89
[4]
  pKi: 7.59
[6]
  pKi: 7.15
[7]
  Efficacy: 18%

## Cc1ccc(COc2nn3c(-c4ccccc4)nnc3c3c2C2CCC3CC2)nc1
[1]
  pKi: 8.92
[2]
  Efficacy: 74%
[3]
  pKi: 7.82
[4]
  pKi: 7.77
[5]
  Efficacy: 100%
[6]
  pKi: 7.25

## c1ccc(COc2nn3c(-c4cccnc4)nnc3c3c2C2CCC3CC2)nc1
[1]
  pKi: 8.57
[2]
  Efficacy: 9%
[3]
  pKi: 7.42
[4]
  pKi: 7.27
[5]
  Efficacy: 36%
[6]
  pKi: 6.59
[7]
  Efficacy: 31%

## Cc1ccnc(COc2nn3c(-c4ccccc4)nnc3c3c2C2CCC3CC2)c1
[1]
  pKi: 8.70
[2]
  Efficacy: 33%
[3]
  pKi: 7.74
[4]
  pKi: 7.72
[5]
  Efficacy: 41%
[6]
  pKi: 7.03

## c1ccc(-c2nnc3c4c(c(OCc5ncc[nH]5)nn23)C2CCC4CC2)cc1
[1]
  pKi: 9.06
[2]
  Efficacy: 29%
[3]
  pKi: 8.17
[4]
  pKi: 7.74
[5]
  Efficacy: 35%
[6]
  pKi: 7.28

## COc1ccc(-c2nnc3c4c(c(OCc5ccccn5)nn23)C2CCC4CC2)cc1
[1]
  pKi: 8.38
[2]
  Efficacy: 33%
[3]
  pKi: 7.28
[4]
  pKi: 7.13
[5]
  Efficacy: 14%
[6]
  pKi: 6.64

## c1ccc(-c2nnc3c4c(c(OCc5ncccc5OCC5CC5)nn23)C2CCC4CC2)cc1
[1]
  pKi: 9.12
[2]
  Efficacy: 139%
[3]
  pKi: 8.64
[4]
  pKi: 8.25
[5]
  Efficacy: 175%
[6]
  pKi: 8.16
[7]
  Efficacy: 50%

## CCn1ccnc1COc1nn2c(-c3ccccc3)nnc2c2c1C1CCC2CC1
[1]
  pKi: 9.54
[2]
  Efficacy: 23%
[3]
  pKi: 9.00
[4]
  pKi: 8.64
[5]
  Efficacy: 26%
[6]
  pKi: 8.48
